In ChEMBL document CHEMBL3865820, “Bioactive Dibenzo-α-pyrone Derivatives from the Endophytic Fungus Rhizopycnis vagum Nitaf22” (J Nat Prod, 2016):
Converted amounts (≈) assume the structure as drawn.

Assays:
[1] = system: Pseudomonas amygdali pv. lachrymans; assay: Antibacterial activity against Pseudomonas lachrymans ATCC 11921 by broth dilution colorimetric assay; format: functional
Outline: (§1)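 Modified broth dilution colorimetric assay in 96-well plates, run against a plant- and human-pathogen panel. Both MIC and median inhibitory concentration (IC50) were determined. Streptomycin sulfate served as the positive control.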

[2] = system: Staphylococcus haemolyticus; assay: Antibacterial activity against Staphylococcus haemolyticus ATCC 29970 by broth dilution colorimetric assay; format: functional; outline: as §1
[3] = system: Agrobacterium tumefaciens; assay: Antibacterial activity against Agrobacterium tumefaciens ATCC 11158 by broth dilution colorimetric assay; format: functional; outline: as §1
[4] = system: Xanthomonas euvesicatoria; assay: Antibacterial activity against Xanthomonas vesicatoria ATCC 11633 by broth dilution colorimetric assay; format: functional; outline: as §1
[5] = Antibacterial activity against Ralstonia solanacearum ATCC 11696 by broth dilution colorimetric assay; format: functional, Ralstonia solanacearum K60-1
Outline: (§2)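 Modified broth dilution colorimetric assay in 96-well plates, reporting both minimum inhibitory concentration (MIC) and median inhibitory concentration (IC50). Streptomycin sulfate served as positive control.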

[6] = system: Bacillus subtilis; assay: Antibacterial activity against Bacillus subtilis ATCC 11562 by broth dilution colorimetric assay; format: functional; outline: as §1
[7] = Cytotoxicity against human HepG2 cells by MTT assay; format: functional, cell-based
Outline: (§3)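 Microculture tetrazolium (MTT) assay on a panel of human carcinoma cell lines: colon HCT-116, hepatocellular HepG2, gastric BGC-823, NSCLC NCI-H1650, ovarian A2780, melanoma A375, lung adenocarcinoma A549, breast MCF-7 and pancreatic Capan2. IC50 values are reported in μM.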

[8] = Cytotoxicity against human NCI-H1650 cells by MTT assay; format: functional, cell-based; outline: as §3
[9] = system: Pyricularia oryzae; assay: Antifungal activity against Magnaporthe oryzae assessed as inhibition of spore germination after 8 hrs by microscopic analysis; format: functional
Outline: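 Spores taken from 7-day-old M. oryzae cultures (2 × 10^6 spores per mL). Compound in 10% aqueous ethanol was mixed 1:1 with the spore suspension on a concave slide and kept in a dark moist chamber at 25 °C for 8 h. Germination was counted by microscope. Inhibition % = [(Gc − Gt)/Gc] × 100 against 10% ethanol control, with triplicates. IC50 was obtained by linear regression; carbendazim served as positive control.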

[10] = Cytotoxicity against human BGC823 cells by MTT assay; format: functional, cell-based; conditions: BGC-823; outline: as §3
[11] = Cytotoxicity against human A2780 cells by MTT assay; format: functional, cell-based; outline: as §3
[12] = Cytotoxicity against human HCT116 cells by MTT assay; format: functional, cell-based; conditions: HCT-116; outline: as §3
[13] = Cytotoxicity against human HuCCa1 cells; format: functional, cell-based; conditions: HuCC-A1
[14] = Cytotoxicity against human MDA-MB-231 cells; format: functional, cell-based
[15] = Cytotoxicity against human A549 cells; format: functional, cell-based
[16] = Cytotoxicity against human HeLa cells; format: functional, cell-based
[17] = Cytotoxicity against human HepG2 cells; format: functional, cell-based
[18] = Cytotoxicity against human MRC5 cells; format: toxicity, cell-based
[19] = Cytotoxicity against human MOLT3 cells; format: functional, cell-based; conditions: MOLT-3
[20] = Cytotoxicity against human T47D cells; format: functional, cell-based
[21] = Cytotoxicity against human A375 cells by MTT assay; format: functional, cell-based; conditions: A-375; outline: as §3
[22] = system: Agrobacterium tumefaciens; assay: Antibacterial activity against Agrobacterium tumefaciens ATCC 11158 after 24 hrs by MTT based broth dilution colorimetric assay; format: functional; conditions: ATCC 11158, 24 h
[23] = system: Xanthomonas euvesicatoria; assay: Antibacterial activity against Xanthomonas vesicatoria ATCC 11633 after 24 hrs by MTT based broth dilution colorimetric assay; format: functional; conditions: ATCC 11633, 24 h; outline: as §2
[24] = system: Bacillus subtilis; assay: Antibacterial activity against Bacillus subtilis ATCC 11562 after 24 hrs by MTT based broth dilution colorimetric assay; format: functional; conditions: ATCC 11562, 24 h
[25] = Cytotoxicity against human A549 cells by MTT assay; format: functional, cell-based; outline: as §3
[26] = Cytotoxicity against human Capan2 cells by MTT assay; format: functional, cell-based; conditions: Capan-2; outline: as §3
[27] = system: Pseudomonas amygdali pv. lachrymans; assay: Antibacterial activity against Pseudomonas lachrymans ATCC 11921 after 24 hrs by MTT based broth dilution colorimetric assay; format: functional; conditions: ATCC 11921, 24 h; outline: as §2
[28] = Cytotoxicity against human MCF7 cells by MTT assay; format: functional, cell-based; outline: as §3

With `COC1=C(N)[C@](C)(O)c2c(oc(=O)c3c(O)cc(OC)cc23)C1=O` the MIC [1] was greater than 200 µg/mL, the MIC [2] was greater than 200 µg/mL and the MIC [3] was greater than 200 µg/mL. For the same molecule, the MIC [4] was greater than 200 µg/mL, the MIC [5] was greater than 200 µg/mL and the MIC [6] was greater than 200 µg/mL.

For `COc1cc(O)c2c(=O)oc3c(O)c(OC)cc(C)c3c2c1`, the MIC [1] was greater than 200 µg/mL, the IC50 [7] was greater than 10 µM and the MIC [2] was greater than 200 µg/mL. The IC50 [8] was greater than 10 µM, the MIC [3] was greater than 200 µg/mL and the IC50 [9] was greater than 200 µg/mL. It also gave an MIC [4] greater than 200 µg/mL, an MIC [5] greater than 200 µg/mL and an MIC [6] greater than 200 µg/mL. The IC50 [10] was greater than 10 µM, the IC50 [11] was greater than 10 µM and the IC50 [12] was greater than 10 µM.

Molecule `COC1=C(Cl)[C@](C)(O)c2c(oc(=O)c3c(O)cc(OC)cc23)C1=O` has an MIC [1] greater than 200 µg/mL, an IC50 [7] of 5.9 µM and an MIC [2] greater than 200 µg/mL. The IC50 [8] was 3.2 µM, the IC50 [13] was 1.1 to 12.6 µM and the IC50 [14] was 1.1 to 12.6 µM. The MIC [3] was greater than 200 µg/mL, the IC50 [9] was 12 µg/mL (≈ 34 µM) and the IC50 [15] was 1.1 to 12.6 µM. It also gave an MIC [4] greater than 200 µg/mL, an MIC [5] greater than 200 µg/mL and an IC50 [16] of 1.1 to 12.6 µM. It also gave an IC50 [6] of 21.6 µg/mL (≈ 61.2 µM), an MIC [6] of 50 µg/mL (≈ 142 µM) and an IC50 [17] of 1.1 to 12.6 µM. The IC50 [10] was 7.8 µM, the IC50 [18] was 1.1 to 12.6 µM and the IC50 [11] was 3.6 µM. It also gave an IC50 [19] of 1.1 to 12.6 µM, an IC50 [12] of 4.2 µM and an IC50 [20] of 1.1 to 12.6 µM.

With `COc1cc(O)c2c(=O)oc3cc(O)cc(C)c3c2c1` the IC50 [21] was greater than 50 µM, the IC50 [22] was 16.7 to 34.3 µg/mL (≈ 61.3 to 126 µM) and the IC50 [23] was 16.7 to 34.3 µg/mL (≈ 61.3 to 126 µM). It also gave an IC50 [24] of 16.7 to 34.3 µg/mL (≈ 61.3 to 126 µM), an IC50 [25] of 70.4 µM and an IC50 [26] greater than 50 µM. It also gave an IC50 [27] of 16.7 to 34.3 µg/mL (≈ 61.3 to 126 µM), an IC50 [12] greater than 50 µM and an IC50 [28] greater than 50 µM.

Molecule `Cc1cc(O)cc2oc(=O)c3c(O)cc(O)cc3c12` [ALTERNARIOL] has an IC50 [1] of 3.5 µg/mL (≈ 13.6 µM), an MIC [1] of 25 µg/mL (≈ 96.8 µM) and an IC50 [7] greater than 10 µM. It also gave an IC50 [2] of 7.9 µg/mL (≈ 30.6 µM), an MIC [2] of 50 µg/mL (≈ 194 µM) and an IC50 [8] greater than 10 µM. It also gave an IC50 [3] of 11.4 µg/mL (≈ 44.1 µM), an MIC [3] of 50 µg/mL (≈ 194 µM) and an IC50 [9] greater than 200 µg/mL. For the same molecule, the IC50 [4] was 4.9 µg/mL (≈ 19 µM), the MIC [4] was 25 µg/mL (≈ 96.8 µM) and the IC50 [5] was 5.5 µg/mL (≈ 21.3 µM). It also gave an MIC [5] of 25 µg/mL (≈ 96.8 µM), an IC50 [6] of 7 µg/mL (≈ 27.1 µM) and an MIC [6] of 50 µg/mL (≈ 194 µM). The IC50 [10] was greater than 10 µM, the IC50 [11] was greater than 10 µM and the IC50 [12] was greater than 10 µM.

`COC(=O)Nc1nc2ccccc2[nH]1` [CARBENDAZIM] gave an IC50 [9] of 6.9 µg/mL (≈ 36.1 µM).

With `CC(=O)O[C@H]1C(=O)[C@@]2(C)[C@H]([C@H](OC(=O)c3ccccc3)[C@]3(O)C[C@H](OC(=O)[C@H](O)[C@@H](NC(=O)c4ccccc4)c4ccccc4)C(C)=C1C3(C)C)[C@]1(OC(C)=O)CO[C@@H]1C[C@@H]2O` [PACLITAXEL] the IC50 [7] was 0.012 µM, the IC50 [21] was 0.022 µM and the IC50 [8] was 0.068 µM. It also gave an IC50 [25] of 0.023 µM, an IC50 [26] of 0.017 µM and an IC50 [10] of 0.0033 µM. The IC50 [11] was 0.038 µM, the IC50 [12] was 0.0009 to 0.004 µM and the IC50 [28] was 0.0006 µM.

`CN[C@@H]1[C@H](O[C@H]2[C@H](O[C@H]3[C@H](O)[C@@H](O)[C@H](N=C(N)N)[C@@H](O)[C@@H]3N=C(N)N)O[C@@H](C)[C@]2(O)C=O)O[C@@H](CO)[C@H](O)[C@H]1O.CN[C@@H]1[C@H](O[C@H]2[C@H](O[C@H]3[C@H](O)[C@@H](O)[C@H](N=C(N)N)[C@@H](O)[C@@H]3N=C(N)N)O[C@@H](C)[C@]2(O)C=O)O[C@@H](CO)[C@H](O)[C@H]1O.O=S(=O)(O)O.O=S(=O)(O)O.O=S(=O)(O)O` [STREPTOMYCIN SULFATE] gave an IC50 [1] of 2.3 µg/mL, an MIC [1] of 7.5 µg/mL and an IC50 [2] of 1.4 µg/mL. It also gave an MIC [2] of 5 µg/mL, an IC50 [3] of 1.4 µg/mL and an MIC [3] of 5 µg/mL. For the same molecule, the IC50 [4] was 2.6 µg/mL, the MIC [4] was 10 µg/mL and the IC50 [5] was 1.2 µg/mL. The MIC [5] was 5 µg/mL, the IC50 [6] was 1.4 µg/mL and the MIC [6] was 5 µg/mL.
